procasp7 counter = procaspase-7 activators, primary screen, counter-screen for procaspase-3 activator project, biochemical, absorbance, HTS, human. AID 463210, 2010. recombinant procaspase-7, Ac-DEVD-pNA absorbance 405 nm; D23A/D198A/D206A triple mutant, cannot self-cleave; scale: DMSO 0, 5 µM enzyme 100. Caspase-7 (Homo sapiens), P55210. actives 0.093% (n = 330,000). activation, % at 8.5 µM;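 active = percent activation above the screen-wide mean plus 3 SD, cut at about 25% in these data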
Target sequence (P55210 whole entry D23A/D198A/D206A): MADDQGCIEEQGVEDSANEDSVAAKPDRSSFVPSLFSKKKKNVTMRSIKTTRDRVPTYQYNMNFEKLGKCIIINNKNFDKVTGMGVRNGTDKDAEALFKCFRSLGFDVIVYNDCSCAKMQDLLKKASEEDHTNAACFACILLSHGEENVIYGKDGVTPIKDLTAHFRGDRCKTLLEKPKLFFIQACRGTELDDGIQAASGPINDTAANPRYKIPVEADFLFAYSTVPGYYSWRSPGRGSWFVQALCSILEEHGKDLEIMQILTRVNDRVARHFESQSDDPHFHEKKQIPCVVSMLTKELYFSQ
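Replicates: singlicate. Assay system: Procaspase-7 triple mutant (PC-7 D3A). Signal: 405 nm absorbance of p-nitroaniline. Times: 1 h preincubation, 2 h reaction. Buffer or medium: Zinc-free HEPES pH 7.4 with 300 mM NaCl, 0.01% Triton X-100. Also added: DEVD-pNA substrate. Benchmarks: DMSO wells as 0%, DMSO with 5 µM added PC-7 as 100%.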
PP5 inh = PP5 phosphatase inhibitors, primary screen, biochemical, fluorescence; inhibition, % at 6.7 µM; AID 1987, 2009; actives 0.18% (n = 320,000); purified PP5c, OMFP substrate fluorescence;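 active = inhibition above the campaign's mean inhibition across all tested compounds plus 3 SD, cut at about 9.5% in these data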;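 also: 0% = DMSO only and 100% = 100 µM cantharidin control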
procasp3 activ = activators of human procaspase-3 D3A mutant, primary screen, biochemical, absorbance, PC-3 D3A mutant, single concentration; recombinant procaspase-3 D3A, Ac-DEVD-pNA absorbance 405 nm; activation, % at 8.5 µM; actives 0.11% (n = 330,000);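 active = activation above the mean of all tested compounds plus 3 SD, cut at about 21% in these data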;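 also: 0% = DMSO alone and 100% = DMSO wells spiked with extra 5 µM PC-3 D3A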
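Assay system: Procaspase-3 D3A mutant, all three cleavage aspartates alanine. Buffer or medium: Zinc-free HEPES saline buffer with Triton X-100. Times: 1 h compound preincubation, 2 h substrate hydrolysis at 25 °C. Measured by: 405 nm absorbance of p-nitroaniline, reads at 0 and 120 min. Read-out basis: percent activation relative to control range. Replicates: singlicate.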
PP1 counter = PP1-alpha phosphatase inhibitors, primary screen, counter-screen for PP5 inhibitor project, biochemical, fluorescence, OMFP substrate, single point; Serine/threonine-protein phosphatase PP1-alpha catalytic subunit (Homo sapiens), P62136; actives 0.9% (n = 320,000); inhibition, % at 6.7 µM; purified PP1alpha;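 active = inhibition above the mean inhibition of all tested compounds plus 3 SD, computed separately for each screening campaign, cut at about 15% in these data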
Target sequence (P62136 whole entry, looked up): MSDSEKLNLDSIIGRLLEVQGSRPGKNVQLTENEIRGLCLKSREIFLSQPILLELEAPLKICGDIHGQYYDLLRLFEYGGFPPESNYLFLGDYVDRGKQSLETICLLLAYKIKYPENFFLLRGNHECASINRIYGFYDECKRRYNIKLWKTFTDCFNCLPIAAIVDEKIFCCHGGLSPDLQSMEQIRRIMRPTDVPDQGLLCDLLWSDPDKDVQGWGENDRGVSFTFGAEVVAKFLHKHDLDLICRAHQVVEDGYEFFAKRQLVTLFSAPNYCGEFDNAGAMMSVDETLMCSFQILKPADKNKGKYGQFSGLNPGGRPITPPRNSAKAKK
PP1 confirm = PP1 phosphatase inhibitors, confirmation, biochemical, fluorescence, OMFP substrate, triplicate; shares compounds with PP1 counter; purified PP1alpha; inhibition, % at 6.7 µM; actives 52% (n = 1,900); AID 2358, 2010;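 active = mean PP1 inhibition above a set limit taken from the earlier primary screen, cut at about 15% in these data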
PP5 counter = PP5 phosphatase inhibition by PP1 hits, confirmation, counter-screen for PP1 inhibitor project, biochemical, fluorescence, triplicate; shares compounds with PP1 counter; purified PP5c, OMFP fluorescence; inhibition, % at 6.7 µM; actives 4% (n = 1,900);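 active = mean PP5 inhibition over triplicate wells above about 9.5% taken from the earlier PP1 screen, limit read from the data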
The depositor's hits bear a star; x = no result given. Shown are actives, neighbours in structure and some others; about 1.2% of the full set was active somewhere.

SMILES | procasp7 counter | PP5 inh | procasp3 activ | PP1 counter | PP1 confirm | PP5 counter
CCCOc1ccc(C(=O)NC(=S)NNC(=O)c2c(-c3ccccc3)noc2C)cc1 | -12 | 3 | -15 | 18* | 1 | -1
O=C(O)c1cc(S(=O)(=O)N2CCN(S(=O)(=O)c3ccc4ccccc4c3)CC2)ccc1Br | 13 | x | -1 | x | x | x
CC1CCc2c(sc3nc(CN4CCOCC4)nc(N4CCc5ccccc5C4)c23)C1 (stereo unspecified) | -13 | 4 | -5 | 21* | 10 | -4
CC1=CSC2=NC(=O)/C(=C/c3cccc(OC(=O)c4ccco4)c3)C(=N)N12 | -10 | 1 | -15 | 1 | x | x
C=CCn1c2ccccc2c(=O)c2cc(C#CC[C@@H](C)O)ccc21 | -10 | 0 | -4 | 3 | x | x
S=c1[nH]nc(-c2cc(-c3ccccc3)n[nH]2)n1/N=C/c1c(Cl)cccc1Cl | -12 | 9.6* | -6 | 18* | 27* | -2
C=C(C)C(=O)Nc1cccc(C2=NOC3(C2)C[C@H](C(N)=O)N(C(=O)CC#N)C3)c1 (stereo partly specified) | 0 | -2 | -4 | 37* | 9 | 0
O=C(Nc1ccc(C(=O)O)cc1)/C(=C\C=C\c1ccccc1)NC(=O)c1ccccc1Cl | -8 | 3 | 11 | 6 | x | x
COCCNc1nnc(SCC(=O)NC2CCCCC2)s1 | 8 | -3 | -1 | -4 | x | x
COc1ccccc1CNC(=O)CCC1N=C2c3ccccc3N=C(SCC(=O)NCC3CCCO3)N2C1=O (stereo unspecified) | 7 | -3 | 1 | -5 | x | x
[S-]c1nnc(-c2ccc(Br)cc2)n1-c1ccccc1.[Zn+2] | -10 | 7 | -8 | 20* | 24* | -5
O=C(NN1CCOCC1)c1ccc(F)cc1 | -11 | 0 | -7 | 20* | -6 | -6
Cc1cc(NC(=O)CSc2nnc(NCc3ccccc3)s2)no1 | 3 | 0 | 1 | 4 | x | x
Cc1cc(C)n(-c2nc(NC(C)(C)C)nc(NC(C)(C)C)n2)n1 | 6 | 0 | -9 | 2 | x | x
Cc1ccc(C)n1-c1ccc(-c2nnco2)cc1 | 3 | 0 | -9 | 24* | 1 | -3
O=C(Nc1ccc2c(c1)CCCN2C(=O)c1ccco1)c1cc([N+](=O)[O-])ccc1Cl | 2 | 1 | -5 | 0 | x | x
NC(=O)c1c(NC(=O)c2ccccc2C(=O)O)sc2c1CCCC2 | 5 | 2 | 7 | -7 | x | x
CCn1cc(C(=O)O)c(=O)c2cc(F)c(N3CCN(S(=O)(=O)c4ccc(Br)cc4)CC3)cc21 | 10 | 0 | 10 | 19* | 41* | -1
Cc1ccc(C)c(N2CCN(C(=O)c3ccc4nc(-c5ccco5)c(-c5ccco5)nc4c3)CC2)c1 | -39 | 1 | -39 | 19* | 11 | 0
Cc1cc2cc(CNC(=S)Nc3ccc(OC(F)(F)F)cc3)ccc2n1C | 4 | 4 | 2 | 5 | x | x
O=C(Nc1ccc2c(c1)OCO2)c1ccc2c(c1)S(=O)(=O)c1ccccc1C2=O | -6 | 2 | 2 | -3 | x | x
COC(=O)C1CN(C(=O)COc2ccc(C)cc2)c2ccccc2O1 (stereo unspecified) | -8 | 1 | -5 | -3 | x | x
COc1cc(-c2nc3cnccn3c2NC(C)(C)CC(C)(C)C)ccc1O | -6 | 1 | 0 | 6 | x | x
CCc1cc2c(=O)c(-c3nc(C)cs3)coc2cc1O | 4 | 0 | -1 | 20* | 12 | -4
O=C1N=C(N2CCC(Cc3ccccc3)CC2)S/C1=C/c1cn[nH]c1-c1ccccc1 | -8 | 3 | -2 | 21* | 9 | -5
SMILES | procasp7 counter | PP5 inh | procasp3 activ | PP1 counter | PP1 confirm | PP5 counter
CC(=C/c1ccccc1)/C=N/NC(=O)c1nnn(-c2nonc2N)c1CN1CCC(C)CC1 | -4 | 5 | 3 | 9 | x | x
COc1ccccc1N1CCN(C(=O)c2cc3c(s2)-c2ccccc2OC3)CC1 | 6 | 5 | 4 | 1 | x | x
CCN(C(=O)c1ccccc1)c1ccc([N+](=O)[O-])cc1 | 2 | -3 | -5 | 0 | x | x
Oc1c(C(c2ccccn2)N2CCC(Cc3ccccc3)CC2)cc(Cl)c2cccnc12 (stereo unspecified) | -6 | 5 | 11 | 73* | 20* | 2
CC1(c2ccc(OC(F)F)cc2)NC(=O)N(CC(=O)N2c3ccccc3NC(=O)C2(C)C)C1=O (stereo unspecified) | 2 | 3 | 5 | 0 | x | x
Cc1cccc(C)c1NC(=O)CNC(=O)c1ccc(N2CCCC2)c([N+](=O)[O-])c1 | 5 | -1 | 0 | -4 | x | x
CCOC(=O)c1c(CSc2ccc(CC)cc2)oc2ccc(O)c(CN(C)C)c12 | 6 | 1 | 6 | 18* | -4 | -4
COc1cc(Cl)c(C)cc1NC(=O)COC(=O)c1ccc(CN2CCCC2=O)cc1 | -1 | 3 | 0 | -1 | x | x
CCOc1ccccc1NC(=O)CCS(=O)(=O)c1ccc(OC)cc1 | 9 | 2 | 6 | -1 | x | x
CNc1[nH]c(=O)[nH]c(=O)c1N=Nc1cc(Cl)ccc1Cl | -1 | -1 | -5 | 1 | x | x
Cc1ccc2[nH]c(=O)c(CN(Cc3ccco3)S(=O)(=O)c3c(C)ccc4nsnc34)cc2c1 | 3 | 1 | -5 | -1 | x | x
Oc1ccc(Nc2nc(N3CCCC3)c3ccccc3n2)cc1 | 5 | 0 | -3 | 7 | x | x
O=C(c1cc(-c2cccc(Cl)c2)nc2ccccc12)N1CCN(c2ccccn2)CC1 | 14 | 2 | 4 | -2 | x | x
O=C(Nc1ccc(N2CCCC2)cc1)c1ccc(Br)cc1 | 3 | 1 | 5 | 24* | -9 | 1
O=C(COc1ccccc1)Nc1nnc(-c2ccccc2Cl)o1 | 4 | 3 | 1 | 23* | 20* | -5
Cc1cnc(NC(=O)CSc2nnc3ncccn23)s1 | -18 | 4 | -8 | 22* | -4 | -6
O=C(CC1CC2CCC1C2)Nc1nc(-c2ccccn2)cs1 (stereo unspecified) | -5 | 6 | 3 | 40* | 41* | -3
COc1cc(C(c2c(C(=O)O)[nH]c3ccccc23)c2c(C(=O)O)[nH]c3ccccc23)ccc1OCc1ccccc1 | -1 | 5 | 2 | 19* | 15* | -2
CCOc1cc(/C=N/N=C(/N)c2nonc2N)cc(Br)c1OCc1ccc(Cl)cc1 | 2 | 3 | 6 | 18* | 15 | -4

Bioassay records (PubChem)
